Each structure is given as a SMILES string. Values joined by “and” are separate entries in the source; they are usually repeats but may differ in a detail not shown here. Equal values may be shown once. “Also recorded” adds a separate entry of the source. Read-outs that look alike come from different tables or passages of the source.

These results are taken from PMC4561054 (Drugs in R&D, 2015).

The conditions of series [1]: cited from earlier work.
The conditions of series [2]: cited from earlier work. The source holds these as a separate data set.
The conditions of series [3]: preclinical studies; cited from earlier work.
Series [4] in a line: Safety evaluation, Study 1. The series is classed as in vivo, human. An outline of the steps:
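Six healthy male nonsmokers (18–55 y) given one oral 200-mg dose of radiolabelled test compound in polyethylene glycol 400, fed. Safety covered subject-reported AEs, hematology, biochemistry, coagulation, urinalysis and electrocardiogram. Descriptive statistics only.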

A further series relates to plasma proteins. Nature of the series: Unbound simeprevir in plasma. The series is classed as in vitro ADME, human. An outline of the steps:
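Subjects with severe renal impairment or matched normal renal function, given 150 mg test compound orally daily for 7 days. Blood drawn pre-dose and 4 h post-dose. Unbound concentration measured by dialysis, then liquid scintillation counting of spiked tritiated test compound. Mean and SD reported per time point, plus fraction unbound.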

The conditions of series [5]: cited from earlier work. The source holds these as a separate data set.
Series [6] has as its system HCV genotype 1. As to conditions: COSMOS; simeprevir plus sofosbuvir with or without ribavirin; cited from earlier work.
Series [7] deals with HCV genotype 1. The conditions noted are these: treatment-naïve patients, simeprevir plus ribavirin and pegylated interferon, cited from earlier work.
Series [8] in a line: Safety and tolerability, Study 2. The series is classed as in vivo, human. An outline of the steps: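 Non-HCV-infected adults (18–70 y). Severe renal impairment group had MDRD eGFR ≤29 mL/min/1.73 m2 and no dialysis. Controls had eGFR ≥80 and were matched for sex, race, age and BMI. All took 150 mg test compound orally daily, fed, for 7 days. Subject-reported AEs recorded; hematology/biochemistry on Days 1, 3, 5, 7 and 8; urinalysis and ECG on Days 1 and 7.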

Series [9] is classed as in vivo, human. The conditions noted are these: for half-life: both, human, plasma, oral, 150 mg, Mean half-life. An outline of the steps: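 Severe renal impairment (eGFR ≤29 mL/min/1.73 m2) versus matched normal-function subjects (eGFR ≥80), n = 8 each. Oral 150 mg test compound capsule daily, fed, for 7 days; Day 7 dose given after ≥10-h fast plus standard breakfast. Plasma drawn pre-dose Days 5–6 and on Day 7 at 0–72 h; LC-MS/MS. Noncompartmental Cmin, Cmax and AUC24 taken on log scale. Linear mixed-effects model gave LS means and 90 % CI of group difference.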

Series [10] in a line: 14C-simeprevir mass balance study. The class given is in vivo, human. The conditions noted are these: as summarised in Discussion. An outline of the steps: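 Healthy adult males (18–55 y, BMI 18.0–30.0 kg/m2, nonsmokers). Single oral 200-mg dose of 14C-labelled plus unlabelled test compound in polyethylene glycol 400, fed, 1.85 MBq total. Urine pooled at 0–8, 8–16, 16–24, 24–36 and 36–48 h, then every 24 h. Every stool collected until ≥Day 8, <2 % of dose excreted per 24 h, and ≥7 stools. Radioactivity read by […] and expressed as % of dose; six subjects.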

The mark [11] stands for this setting: 14C-daclatasvir excretion study.
Where [12] appears, read: moderate to severe renal impairment vs healthy, single 400-mg dose.
Setting [13] is: whole study period, six healthy subjects.
[14] abbreviates: renal impairment group, treatment phase.
Where [15] appears, read: subject with rhabdomyolysis (also on high-dose fenofibrate), Day 9.

Take `COC(=O)N[C@H](C(=O)N1CCC[C@H]1c1nc(-c2ccc(-c3ccc(-c4c[nH]c([C@@H]5CCCN5C(=O)[C@@H](NC(=O)OC)C(C)C)n4)cc3)cc2)c[nH]1)C(C)C` [daclatasvir]: in [1] (setting [11]), the “Recovery from the feces” value was 88%. In addition, in series [1] (setting [11]), the “Total radioactivity dose eliminated in urine” value is listed as 6.6%. Besides, the Renal excretion in series [1] is on record as less than 10%. Further, the “Increase in AUCinf” value was roughly 51% in series [2] (ESRD), “approximately 18%” in series [2] (moderate renal impairment) and roughly 39% in series [2] (severe renal impairment).

Take `NC(=O)c1ncn([C@@H]2O[C@H](CO)[C@@H](O)[C@H]2O)n1` [ribavirin]: the “Radioactivity excreted in the urine” value in [1] (600-mg 14C-ribavirin dose) was 61%. For the same compound, in series [2] (setting [12]), the “Decrease in apparent clearance” value is on record as 50–75% and the “Increase in AUC” value is given as “two- to three-fold increase”.

Consider `COc1ccc2c(O[C@@H]3C[C@H]4C(=O)N[C@]5(C(=O)NS(=O)(=O)C6CC6)C[C@H]5/C=C\CCCCN(C)C(=O)[C@@H]4C3)cc(-c3nc(C(C)C)cs3)nc2c1C` [simeprevir], for which, in series [3], the Tissue distribution result was “predominately distributed to the liver and intestines with low distribution (similar or less than plasma) to the kidneys”. In addition, the “Deaths or AEs resulting in permanent premature discontinuation” value in series [4] (Study 1) is given as “No deaths or AEs resulting in permanent premature discontinuation from the study occurred”. For the same compound, in [4] (setting [13]), the “Dry mouth, subjects” value is listed as “one subject”; the “Increased ALT and AST levels, subjects” value is “two subjects”; the “Prolonged aPTT, subjects” value is reported as “two subjects”. The “Subjects with at least one AE” value in series [4] (whole study period, six healthy subjects, single 200-mg dose) is on record as “five subjects”. In addition, the “Mean unbound plasma concentration” value in the series on plasma proteins (matched healthy subjects, 4 h post-dose, SD 0.2574) is 0.2714. The “Mean unbound plasma concentration” value in the series with plasma proteins (matched healthy subjects, pre-dose, SD 0.1567) worked out at 0.1142. Besides, the “Mean unbound plasma concentration” value in the series on plasma proteins (subjects with renal impairment, 4 h post-dose) is listed as 0.4216 (SD 0.3319). For the same compound, in the series with plasma proteins (subjects with renal impairment, pre-dose), the “Mean unbound plasma concentration” value is 0.2892 (SD 0.4411). Besides, the half-life in [5] (HCV-infected subjects with normal renal function) is 41 h. Also, the “AUC (range of concentrations observed in phase III studies)” value in series [5] (HCV-infected subjects without renal impairment) is reported as 4848–449,185 ng·h/mL. The “Concentrations in subjects with HCV infection compared with non-HCV-infected subjects” value in series [5] is “two- to three-fold higher”. Also, the SVR rates with HCV genotype 1 [6] is on record as 92–94%. In addition, in the series on HCV genotype 1 [7] (QUEST-1), the SVR rate was 80%. The SVR rate with HCV genotype 1 [7] (QUEST-2) is on record as 81%. Moreover, the “Deaths or AEs resulting in permanent premature discontinuation of simeprevir” value in series [8] (Study 2) is “No deaths or AEs resulting in permanent premature discontinuation of simeprevir occurred”. Also, the “Severity of most AEs” value in series [8] (Study 2, both groups) is given as “grade I or II; also recorded: grade 1 or 2”. The “Subjects with at least one AE” value in series [8] (control group, treatment phase) was found to be 12.5%. In series [8] (control group, whole study period), the “Subjects with at least one AE” value worked out at 37.5%. The Severity of rhabdomyolysis entry in series [8] (one subject of renal impairment group, also receiving fenofibrate) is “grade 3”. Besides, in [8] (setting [14]), the “Subjects with at least one AE” value is on record as 50%, the Subjects with hyperbilirubinemia came out at 12.5%, the Subjects with hypertension is 12.5% and the “Subjects with increased blood alkaline phosphatase” value amounted to 12.5%. In series [8] (setting [14]), this compound had a Subjects with myalgia of 12.5% and a Subjects with rhabdomyolysis of 12.5%. Also, the “Subjects with at least one AE” value in series [8] (renal impairment group, whole study period) amounted to 50%. Besides, the “Relatedness of rhabdomyolysis and myalgia (investigator)” value in series [8] (same subject, also taking high-dose fenofibrate) was “probably related to simeprevir”. Also, in series [8] (setting [15]), the Creatine kinase level was found to be 96.76 μkat/L; the “Creatine kinase muscle brain fraction levels” value was 20.84 µg/L and 19.45 µg/L; the Myoglobin levels is 1200 µg/L and 1475 µg/L and 1476 µg/L. Besides, in [9] (based on LS mean ratio, Day 7), the “AUC24h higher in severe renal impairment compared with healthy subjects” value is 62% and the “Cmax higher in severe renal impairment compared with healthy subjects” value stood at 34%. This compound had a half-life in series [9] (healthy subjects) of 16.7 h. Further, the half-life in [9] (subjects with severe renal impairment) was 24 h. In series [10], the “14C-simeprevir excreted in the urine” value is less than 2%.

Consider `CC(C)OC(=O)[C@H](C)N[P@](=O)(OC[C@H]1O[C@@H](n2ccc(=O)[nH]c2=O)[C@](C)(F)[C@@H]1O)Oc1ccccc1` [sofosbuvir], for which, in series [1] (400-mg 14C-sofosbuvir dose), the “14C-sofosbuvir recovered from the urine” value is 80%. In addition, the “Increase in AUCinf” value in [2] (mild renal impairment vs normal renal function, single 400-mg dose) is on record as 61%; in series [2] (moderate renal impairment vs normal renal function, single 400-mg dose), 107%; in series [2] (severe renal impairment vs normal renal function, single 400-mg dose), 171%.
